Common to all, as to format: functional
The test system of assay [1] is Mycobacterium tuberculosis. The assay is described as follows: Antimycobacterial activity against isoniazid-resistant Mycobacterium tuberculosis H37Rv at 10 ug/ml by radiometric BACTEC assay. The essentials:
(§1)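 Isoniazid- or rifampicin-resistant H37Rv, growing inoculum 2.5-5.0 × 10⁵ CFU/vial, in radiometric 7H12 (BACTEC 12B) medium at 37 °C with two-fold compound dilutions. Growth index read daily in a BACTEC 460 until the 1:100 inoculum control reached GI 30. Percent inhibition = GI test/GI control × 100.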

Assay [2] relates to Mycobacterium tuberculosis. Kind of assay: Antimycobacterial activity against rifampin-resistant Mycobacterium tuberculosis H37Rv at 10 ug/ml by radiometric BACTEC assay. In outline: as §1
The test system of assay [3] is Mycobacterium tuberculosis. Kind of assay: Antimycobacterial activity against isoniazid-resistant Mycobacterium tuberculosis H37Rv at 2 ug/ml by radiometric BACTEC assay. In outline: as §1
Assay [4] deals with Mycobacterium tuberculosis. The assay is described as follows: Antimycobacterial activity against rifampin-resistant Mycobacterium tuberculosis H37Rv at 1 to 2 ug/ml by radiometric BACTEC assay. The essentials:
as §1

Assay [5] relates to Mycobacterium tuberculosis. Kind of assay: Antimycobacterial activity against isoniazid-resistant Mycobacterium tuberculosis H37Rv at 25 ug/ml by radiometric BACTEC assay. In outline:
as §1

Assay [6] deals with Mycobacterium tuberculosis. The assay is described as follows: Antimycobacterial activity against rifampin-resistant Mycobacterium tuberculosis H37Rv at 5 to 10 ug/ml by radiometric BACTEC assay. In outline: as §1
The test system of assay [7] is Mycobacterium tuberculosis. Kind of assay: Antimycobacterial activity against rifampin-resistant Mycobacterium tuberculosis H37Rv at 2 ug/ml by radiometric BACTEC assay. In outline:
as §1

Assay [8] relates to Mycobacterium tuberculosis. The assay is described as follows: Antimycobacterial activity against rifampin-resistant Mycobacterium tuberculosis H37Rv at 1 ug/ml by radiometric BACTEC assay. In outline: as §1

One may read the inhibition as the relative decrease from the control value, in per cent. A higher inhibition goes with a response far below the control. In the case of `Cc1cn([C@@H]2O[C@H](CO)[C@@H](Br)[C@@H]2O)c(=O)[nH]c1=O`, the figures for the inhibition at 10 µg/mL in assay [1] and in assay [2] were 75% and 70%, respectively. The same compound yielded an inhibition at 2 µg/mL in assay [3] of 50%. In assay [4], the “inhibition (INH)” value was 50%.
In the case of `Cc1cn([C@H]2C[C@H](Br)[C@@H](CO)O2)c(=O)[nH]c1=O`, the inhibition at 10 µg/mL in assay [1] stood at 50%. For the same compound, the inhibition at 25 µg/mL in assay [5] came out at 75%. For the same compound, the “inhibition (INH)” value in assay [6] was found to be 50%.
For the compound `CO[C@H]1/C=C/O[C@@]2(C)Oc3c(C)c(O)c4c(O)c(c(/C=N/N5CCN(C)CC5)c(O)c4c3C2=O)NC(=O)/C(C)=C\C=C\[C@H](C)[C@H](O)[C@@H](C)[C@@H](O)[C@@H](C)[C@H](OC(C)=O)[C@@H]1C` [RIFAMPIN], the inhibition at 2 µg/mL in assay [7] was found to be 0%.
On to `NNC(=O)c1ccncc1` [ISONIAZID], for which, in assay [8], the inhibition at 1 µg/mL was found to be 100%. In addition, testing at 2 µg/mL in assay [3] gave an inhibition of 0%.

The values above are taken from ChEMBL document CHEMBL1157790, “3'-bromo analogues of pyrimidine nucleosides as a new class of potent inhibitors of Mycobacterium tuberculosis” (J Med Chem, 2010).
